Reference: ChEMBL document CHEMBL4732173, “Easily accessed nitroquinolones exhibiting potent and selective anti-tubercular activity” (Eur J Med Chem, 2021)
Converted amounts (≈) assume the structure as drawn.

These molecules were tested on Mycobacterium tuberculosis (assay: Antitubercular activity against Mycobacterium tuberculosis harboring gfp reporter gene and wild type DrpE1 assessed as inhibition of bacterial growth incubated for 14 days by fluorescence based analysis). Conditions: 336 h, time 14 day.
Format: functional
Method in brief: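 Controls were rifampicin at 2× MIC and 5% DMSO. Plates ran 14 days at 37 °C, 5% CO2, with GFP read at ex 485/em 520. Data were normalised and curve-fitted (Levenberg-Marquardt). MIC90 is the lowest concentration inhibiting >90% of growth.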

First: N#Cc1ccc(Cn2cc(C(=O)NCCNCCO)c(=O)c3cc([N+](=O)[O-])ccc32)cc1
Second: O=C(NCCNCCO)c1cn(Cc2ccc(F)cc2)c2ccc([N+](=O)[O-])cc2c1=O
The MIC90 of the first is higher: > 125 µM for the first, 0.919 µM (≈ 0.394 µg/mL) for the second.

First: N#Cc1ccc(Cn2cc(C(=O)NCCOCCO)c(=O)c3cc([N+](=O)[O-])ccc32)cc1
Second: O=C(NCCOCCO)c1cn(Cc2ccc(F)cc2)c2ccc([N+](=O)[O-])cc2c1=O
The MIC90 of the first is 1.7-fold higher: 14 µM (≈ 6.11 µg/mL) for the first, 8.08 µM (≈ 3.47 µg/mL) for the second.

First: O=C(NCCOCCO)c1cn(Cc2cccc(F)c2)c2ccc([N+](=O)[O-])cc2c1=O
Second: O=C(NCCOCCO)c1cn(Cc2cccc(Cl)c2)c2ccc([N+](=O)[O-])cc2c1=O
The MIC90 of the first is higher: > 125 µM for the first, 16 µM (≈ 7.15 µg/mL) for the second.

`O=C(NO)c1cn(Cc2cccc(F)c2)c2ccc([N+](=O)[O-])cc2c1=O` and `O=C(NO)c1cn(Cc2cccc(Br)c2)c2ccc([N+](=O)[O-])cc2c1=O` cannot be ordered by MIC90: > 125 µM for the first, > 125 µM for the second.

Going from `O=C(NCCN1CCOCC1)c1cn(Cc2cccc(Cl)c2)c2ccc([N+](=O)[O-])cc2c1=O` to `O=C(NCCN1CCOCC1)c1cn(Cc2cccc(F)c2)c2ccc([N+](=O)[O-])cc2c1=O`, the MIC90 rises from 31.9 µM (≈ 15 µg/mL) to > 125 µM.

First: COCCNC(=O)c1cn(Cc2cccc(F)c2)c2ccc([N+](=O)[O-])cc2c1=O
Second: COCCNC(=O)c1cn(Cc2cccc(Cl)c2)c2ccc([N+](=O)[O-])cc2c1=O
The MIC90 of the first is higher: > 125 µM for the first, 0.675 µM (≈ 0.281 µg/mL) for the second.

`N#Cc1cccc(Cn2cc(C(=O)NO)c(=O)c3cc([N+](=O)[O-])ccc32)c1` and `N#Cc1cccc(Cn2cc(C(=O)O)c(=O)c3cc([N+](=O)[O-])ccc32)c1` cannot be ordered by MIC90: > 125 µM for the first, > 125 µM for the second.

First: COCCNC(=O)c1cn(Cc2ccc(C#N)cc2)c2ccc([N+](=O)[O-])cc2c1=O
Second: COCCNC(=O)c1cn(Cc2ccc(F)cc2)c2ccc([N+](=O)[O-])cc2c1=O
The MIC90 of the first is higher: > 125 µM for the first, < 0.244 µM for the second.

Compared with `CCOC(=O)c1c[nH]c2c(C(F)(F)F)cc([N+](=O)[O-])cc2c1=O`, `O=C(NO)c1cn(Cc2cccc(Cl)c2)c2ccc([N+](=O)[O-])cc2c1=O` is 68-fold higher in MIC90: 1.84 µM (≈ 0.609 µg/mL) for the first, 125 µM (≈ 46.7 µg/mL) for the second.

First: N#Cc1cccc(Cn2cc(C(=O)NCCOCCO)c(=O)c3cc([N+](=O)[O-])ccc32)c1
Second: COCCNC(=O)c1cn(Cc2cccc(C#N)c2)c2ccc([N+](=O)[O-])cc2c1=O
The MIC90 of the first is lower: 15 µM (≈ 6.54 µg/mL) for the first, > 125 µM for the second.

First: CO[C@H]1/C=C/O[C@@]2(C)Oc3c(C)c(O)c4c(O)c(c(/C=N/N5CCN(C)CC5)c(O)c4c3C2=O)NC(=O)/C(C)=C\C=C\[C@H](C)[C@H](O)[C@@H](C)[C@@H](O)[C@@H](C)[C@H](OC(C)=O)[C@@H]1C [RIFAMPIN]
Second: O=C(NCCN1CCOCC1)c1cn(Cc2cccc(Br)c2)c2ccc([N+](=O)[O-])cc2c1=O
The MIC90 of the first is lower: 0.01 µM (≈ 0.00823 µg/mL) for the first, > 125 µM for the second.

`O=C(NCCNCCO)c1cn(Cc2cccc(F)c2)c2ccc([N+](=O)[O-])cc2c1=O` and `N#Cc1cccc(Cn2cc(C(=O)NCCNCCO)c(=O)c3cc([N+](=O)[O-])ccc32)c1` are within 1.5-fold of each other in MIC90: 3.7 µM (≈ 1.59 µg/mL) for the first, 3.69 µM (≈ 1.61 µg/mL) for the second.

`NNC(=O)c1ccncc1` [ISONIAZID] showed an MIC90 of 0.2 µM (≈ 0.0274 µg/mL).

The molecules below were run on Mycobacterium tuberculosis (assay: Antitubercular activity against Mycobacterium tuberculosis harboring gfp reporter gene and DrpE1 mutation assessed as inhibition of bacterial growth incubated for 14 days by fluorescence based analysis). Conditions: time 14 day.
Format: functional

Work on `COCCNC(=O)c1cn(Cc2ccc(F)cc2)c2ccc([N+](=O)[O-])cc2c1=O` yielded an MIC90 of 62.5 µM (≈ 25 µg/mL).
